Experimental data gathered from unrelated publications.
Each line is one published result; the experiments were not run side by side.
Target: Rho-associated protein kinase 1 (ROCK1, Homo sapiens, UniProt Q13464)

SMILES	assay	setting	remaining binding [%]
O=C(Nc1c[nH]nc1C(=O)NC1CCNCC1)c1cc(F)cc(F)c1	binding, competition with immobilised ligand	1 µM	98
C=CC(=O)N1CCC(C(=O)NCC(=O)N2CCN(c3nc(-c4cnc(N)nc4C(F)F)nc(N4CCOCC4)n3)CC2)CC1	binding, competition with immobilised ligand	1 µM	100
COc1cnc(Nc2cccc(S(N)(=O)=O)c2)nc1N1CCN(c2ccccc2)C(=O)C1	binding, competition with immobilised ligand	1 µM	43
O=C(c1ccc(Nc2ncc(Cl)c(-c3ccc(Cl)s3)n2)cc1)N1CCC(N2CCCC2)CC1	binding, competition with immobilised ligand	1 µM	4.9
N[C@@H]1CCN(c2nccc(-c3cnn4ncccc34)n2)C1	binding	1 µM	94
FC(F)(F)Oc1cccc(-c2cnc3ccc(-c4ccncc4)nn23)c1	binding, competition with immobilised ligand	5 µM	42
O=C(NCCCN1CCOCC1)c1ccc(Nc2ncc(Cl)c(-c3ccc(Cl)s3)n2)cc1	binding, competition with immobilised ligand	1 µM	90
C[C@@H](c1ccc(-n2cnc3c(N)ncnc32)cc1)N1CCc2nn(C)c(Cc3ccccc3)c2C1=O	binding, competition with immobilised ligand	0.1 µM	85
C[C@H](c1ccc(F)cc1)N(Cc1cccc(C(=O)O)c1)C(=O)c1cnc2ccccc2c1	cell-free assay, competition with immobilised ligand	1 µM	100
CN(C)c1nccc(-c2cnn3ncccc23)n1	binding	1 µM	100
CS(=O)(=O)N1CCCC(NC(=O)[C@H](CCC2CCCCC2)NC(=O)c2ccc(CNC(=O)c3cnc4ccccn34)cc2)C1 (stereo partly shown)	cell-free assay, competition with immobilised ligand	0.1 µM	100
COc1ccnn2ncc(-c3ccnc(N(C)C)n3)c12	binding	1 µM	93
CO[C@H]1CC[C@H](CNc2ccc(S(=O)(=O)NC(=O)c3ccc(N4CCN(CC5=C(c6ccc(Cl)cc6)CC(C)(C)CC5)CC4)cc3Oc3cnc4[nH]ccc4c3)cc2[N+](=O)[O-])CC1	cell-free assay, competition with immobilised ligand	1 µM	70
CN(C)c1nccc(-c2cnc3ncccn23)n1	binding	1 µM	74
C[C@H](c1ccnc(Nc2nc3ccc(-c4cc(N(C)C)ncn4)cc3[nH]2)c1)N1CCN(C(=O)CC(F)(F)F)CC1	cell-free assay, competition with immobilised ligand	0.1 µM	100
c1cnn2ncc(-c3ccnc(N4CCC45COC5)n3)c2c1	binding	1 µM	77
Cc1cnc(Nc2ccc(C(=O)N3CCC(N4CCCC4)CC3)cc2)nc1-c1cc2ccccc2s1	binding, competition with immobilised ligand	1 µM	7.7
N#Cc1ccc(Nc2ccc3[nH]c(=O)[nH]c3c2)c(Cl)c1	cell-free assay, competition with immobilised ligand	1 µM	100
C[C@@H]1CCN(c2nccc(-c3cnn4ncccc34)n2)C1	binding	1 µM	86
CCC(=N\O)/C(C)=C/c1ccc(F)cc1	cell-free assay, competition with immobilised ligand	1 µM	100
CN(CCCC(F)(F)F)c1nccc(-c2cnn3ncccc23)n1	binding	1 µM	100
COc1ncc2cc3ccccc3nc2c1C#N	cell-free assay, competition with immobilised ligand	5 µM	84
